The target of test [1] is Pepsin A (Sus scrofa) (UniProt P00791). The test is described as follows: The compound was tested for time dependent inhibition against carboxyl protease (pepsin); No inhibition.
The next test addresses Pepsin A (Sus scrofa, UniProt P00791). The test is described as follows: The compound was tested for inhibition of carboxyl protease (pepsin) inhibition. A digest of the protocol:
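Porcine pepsin was assayed spectrophotometrically with the heptapeptide substrate Phe-Gly-His-Phe(NO2)-Phe-Ala-Phe-OMe (Km 4.0×10^-5 M). Fractional velocity (Vi/V0) was plotted against inhibitor concentration to obtain IC50. IC50 was converted to Ki with Cha's equation, Ki = (IC50 − Et/2)(1 + S/Km)^-1, using total enzyme and substrate concentrations. Time-dependent inhibitors were preincubated with enzyme for 10 min, and steady-state velocities were used.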

Test [2] deals with Pepsin A (Sus scrofa) (UniProt P00791). The test is described as follows: The compound was tested for time dependent inhibition against carboxyl protease (pepsin); Yes.

Structures are written as SMILES. The source made the active and inactive calls. The calls are words filed in the database; no cut-off is given here. Square brackets hold non-standard residues; d marks the D form. Peptide text beside a SMILES is read from it. * marks the point of attachment. Sta = CC(C)C[C@H](N)[C@@H](O)CC(=O)O; Isovaleryl = CC(C)CC(=O)*; NHIsopentyl = CC(C)CCN*

Chain of Pepsin A (Sus scrofa) (P00791 60-385 limits assumed): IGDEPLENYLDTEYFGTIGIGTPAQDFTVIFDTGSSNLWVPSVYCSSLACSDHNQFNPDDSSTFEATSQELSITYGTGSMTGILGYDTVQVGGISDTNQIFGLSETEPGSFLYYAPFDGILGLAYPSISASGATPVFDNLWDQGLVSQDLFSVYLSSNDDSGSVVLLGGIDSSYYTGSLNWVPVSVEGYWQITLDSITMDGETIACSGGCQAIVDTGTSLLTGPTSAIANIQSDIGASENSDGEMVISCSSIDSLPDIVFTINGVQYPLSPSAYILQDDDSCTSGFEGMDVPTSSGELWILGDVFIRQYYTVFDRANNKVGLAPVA
Chain of Pepsin A (P00791 whole entry): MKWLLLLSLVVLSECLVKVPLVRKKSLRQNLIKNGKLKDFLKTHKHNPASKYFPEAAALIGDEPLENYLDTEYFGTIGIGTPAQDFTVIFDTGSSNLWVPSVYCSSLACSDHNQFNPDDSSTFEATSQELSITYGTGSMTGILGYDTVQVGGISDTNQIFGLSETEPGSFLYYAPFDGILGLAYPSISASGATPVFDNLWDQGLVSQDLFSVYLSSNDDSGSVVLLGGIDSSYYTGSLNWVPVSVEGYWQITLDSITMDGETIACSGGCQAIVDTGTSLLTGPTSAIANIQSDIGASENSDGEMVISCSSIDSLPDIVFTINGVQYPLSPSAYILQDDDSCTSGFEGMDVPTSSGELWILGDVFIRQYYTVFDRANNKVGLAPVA

Usually Ki stands for the dissociation constant of the complex between target and ligand, obtained from inhibition or displacement. As for `CC(C)CCNC(=O)[C@H](C)NC(=O)C[C@H](O)[C@H](CC(C)C)NC(=O)[C@@H](NC(=O)OC(C)(C)C)C(C)C`, the TDI result at Pepsin A (Sus scrofa) [1] was “inactive”. The Ki on Pepsin A is 170 nM.

As for `CC(C)CCNC(=O)[C@H](C)NC(=O)C[C@H](O)[C@H](CC(C)C)NC(=O)[C@@H](NC(=O)CC(C)C)C(C)C`, on Pepsin A (Sus scrofa) [2], the TDI result is “Active”. The compound also came in with a Ki on Pepsin A of 2.9 nM.

As for `CC(C)CCNC(=O)[C@H](C)NC(=O)C[C@H](O)[C@H](CC(C)C)NC(=O)[C@@H](NC(=O)C(C)C)C(C)C`, the TDI entry at Pepsin A (Sus scrofa) [2] was “Active”. In addition, the Ki at Pepsin A stood at 1.6 nM.

In the case of `CC(C)CCNC(=O)[C@H](C)NC(=O)C[C@H](O)[C@H](CC(C)C)NC(=O)[C@@H](NC(=O)[C@@H](NC(=O)OC(C)(C)C)C(C)C)C(C)C`, at Pepsin A (Sus scrofa) [2], the TDI entry was “Active”. The Ki at Pepsin A was ~6 nM.

As to `CCC(CC)C(=O)N[C@H](C(=O)N[C@@H](CC(C)C)[C@@H](O)CC(=O)N[C@@H](C)C(=O)NCCC(C)C)C(C)C`, the TDI result on Pepsin A (Sus scrofa) [2] was “Active”. The compound further had a Ki at Pepsin A of 0.18 nM.

Turning to `CC(C)CCNC(=O)[C@H](C)NC(=O)C[C@H](O)[C@H](CC(C)C)NC(=O)[C@@H](NC(=O)[C@@H](NC(=O)CC(C)C)C(C)C)C(C)C` (Isovaleryl-VV[Sta]A-NHIsopentyl), on Pepsin A (Sus scrofa) [2], the TDI entry is “Active”. On Pepsin A, the Ki was ~0.1 nM.

On to `CCC(C)C(=O)N[C@H](C(=O)N[C@@H](CC(C)C)[C@@H](O)CC(=O)N[C@@H](C)C(=O)NCCC(C)C)C(C)C` (stereo not given in full), for which the TDI result at Pepsin A (Sus scrofa) [2] is “Active”. The Ki at Pepsin A amounted to 0.31 nM.

For `CC(C)CCNC(=O)[C@H](C)NC(=O)C[C@H](O)[C@H](CC(C)C)NC(=O)[C@@H](NC(=O)OC(C)C)C(C)C`, the TDI result on Pepsin A (Sus scrofa) [1] is “inactive”. The affinity on Pepsin A corresponds to a Ki of 8.6 nM.

On to `CC(C)CCNC(=O)[C@H](C)NC(=O)C[C@H](O)[C@H](CC(C)C)NC(=O)[C@@H](NC(=O)CC(C)(C)C)C(C)C`, for which the TDI entry on Pepsin A (Sus scrofa) [1] is “inactive”. The Ki at Pepsin A came out at 7.5 nM.

With `CC(C)CCNC(=O)[C@H](C)NC(=O)C[C@H](O)[C@H](CC(C)C)NC(=O)[C@@H](NC(=O)[C@H](NC(=O)OC(C)(C)C)C(C)C)C(C)C`, on Pepsin A (Sus scrofa) [2], the TDI entry is “Active”. In addition, the Ki at Pepsin A was 11 nM.

The record behind these values is ChEMBL document CHEMBL1122088, “Synthesis of analogues of the carboxyl protease inhibitor pepstatin. Effect of structure in subsite P3 on inhibition of pepsin” (J Med Chem, 1982).
